Assays:
[1] = system: Rattus norvegicus; assay: Toxicity in male Wistar rat assessed as testes to body weight ratio at 3 mg/kg, po measured after 28 days (reference value: 1.075 +/-1 0.106); type: organism-based, Testis; design: dose 3 mg/kg, route oral; conditions: in vivo, 672 h
[2] = system: Rattus norvegicus; assay: Toxicity in male Wistar rat assessed as SGPT level at 3 mg/kg, po measured after 28 days (reference value: 34.24 +/- 2.13 U/L); type: organism-based; design: dose 3 mg/kg, route oral; conditions: in vivo, 672 h
[3] = system: Rattus norvegicus; assay: Toxicity in female Wistar rat assessed as hemoglobin level at 3 mg/kg, po measured after 28 days (reference value: 11.90 +/- 0.19 g/dl); type: organism-based; design: dose 3 mg/kg, route oral; conditions: in vivo, 672 h
[4] = system: Rattus norvegicus; assay: Toxicity in male Wistar rat assessed as adrenal to body weight ratio at 3 mg/kg, po measured after 28 days (reference value: 0.018 +/- 0.001); type: organism-based; design: dose 3 mg/kg, route oral; conditions: in vivo, 672 h
[5] = system: Rattus norvegicus; assay: Toxicity in female Wistar rat assessed as albumin level at 30 mg/kg, po measured after 28 days (reference value: 3.92 +/- 0.18 g.dl); type: organism-based; design: dose 30 mg/kg, route oral; conditions: in vivo, 672 h
[6] = system: Rattus norvegicus; assay: Toxicity in male Wistar rat assessed as creatinine level at 3 mg/kg, po measured after 28 days (reference value: 0.47 +/- 0.03 mg/dl); type: organism-based; design: dose 3 mg/kg, route oral; conditions: in vivo, 672 h
[7] = system: Rattus norvegicus; assay: Toxicity in male Wistar rat assessed as spleen to body weight ratio at 3 mg/kg, po measured after 28 days (reference value: 0.215 +/- 0.007); type: organism-based; design: dose 3 mg/kg, route oral; conditions: in vivo, 672 h
[8] = system: Mus musculus; assay: Hypolipidemic activity in db/db mouse assessed as reduction in triglyceride level at 3 mg/kg, po; type: functional; design: scale not given: the % may be the effect or the level left
[9] = system: Rattus norvegicus; assay: Toxicity in female Wistar rat assessed as uterus to body weight ratio at 3 mg/kg, po measured after 28 days (reference value: 0.233 +/- 0.041); type: organism-based; design: dose 3 mg/kg, route oral; conditions: in vivo, 672 h
[10] = system: Rattus norvegicus; assay: Toxicity in male Wistar rat assessed as brain to body weight ratio at 3 mg/kg, po measured after 28 days (reference value: 0.658 +/- 0.015); type: organism-based; design: dose 3 mg/kg, route oral; conditions: in vivo, 672 h
[11] = system: Rattus norvegicus; assay: Toxicity in female Wistar rat assessed as […] level at 3 mg/kg, po measured after 28 days (reference value: 172.38 +/- 7.18 U/L); type: organism-based; design: dose 3 mg/kg, route oral; conditions: in vivo, 672 h
[12] = system: Rattus norvegicus; assay: Toxicity in male Wistar rat assessed as liver to body weight ratio at 30 mg/kg, po measured after 28 days (reference value: 3.257 +/- 0.067); type: organism-based; design: dose 30 mg/kg, route oral; conditions: in vivo, 672 h
[13] = system: Rattus norvegicus; assay: Toxicity in male Wistar rat assessed as albumin level at 30 mg/kg, po measured after 28 days (reference value: 3.66 +/- 0.10 g.dl); type: organism-based; design: dose 30 mg/kg, route oral; conditions: in vivo, 672 h
[14] = system: Rattus norvegicus; assay: Toxicity in male Wistar rat assessed as SGPT level at 30 mg/kg, po measured after 28 days (reference value: 34.24 +/- 2.13 U/L); type: organism-based; design: dose 30 mg/kg, route oral; conditions: in vivo, 672 h
[15] = system: Rattus norvegicus; assay: Toxicity in female Wistar rat assessed as spleen to body weight ratio at 30 mg/kg, po measured after 28 days (reference value: 0.237 +/- 0.012); type: organism-based; design: dose 30 mg/kg, route oral; conditions: in vivo, 672 h
[16] = biological target: T1, Peroxisome proliferator-activated receptor alpha (Homo sapiens, UniProt Q07869); assay: Transactivation of human PPARalpha expressed in human HepG2 cells co-transfected with PPRE3-TK-Luc by luciferase reporter gene assay; type: cell-based
T1 sequence (Q07869 whole entry): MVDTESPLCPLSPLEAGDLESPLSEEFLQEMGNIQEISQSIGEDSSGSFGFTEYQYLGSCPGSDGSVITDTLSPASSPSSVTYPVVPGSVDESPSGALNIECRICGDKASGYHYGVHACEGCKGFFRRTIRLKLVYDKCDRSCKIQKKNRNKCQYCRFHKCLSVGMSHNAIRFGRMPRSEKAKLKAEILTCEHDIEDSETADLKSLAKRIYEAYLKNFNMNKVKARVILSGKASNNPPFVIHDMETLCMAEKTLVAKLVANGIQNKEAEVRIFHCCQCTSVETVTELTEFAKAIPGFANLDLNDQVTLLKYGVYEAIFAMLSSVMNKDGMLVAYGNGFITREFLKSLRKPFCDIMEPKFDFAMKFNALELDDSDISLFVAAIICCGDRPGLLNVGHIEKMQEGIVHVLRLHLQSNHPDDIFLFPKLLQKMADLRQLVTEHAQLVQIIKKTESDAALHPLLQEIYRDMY

[17] = system: Rattus norvegicus; assay: Toxicity in male Wistar rat assessed as change in body weight at 3 mg/kg, po measured after 28 days relative to control; type: organism-based; design: dose 3 mg/kg, route oral; conditions: in vivo, 672 h
[18] = system: Mus musculus; assay: Antihyperglycemic activity in db/db mouse assessed as reduction in plasma glucose level at 1 mg/kg, po; type: functional; design: scale not given: the % may be the effect or the level left
[19] = system: Rattus norvegicus; assay: Toxicity in female Wistar rat assessed as brain to body weight ratio at 3 mg/kg, po measured after 28 days (reference value: 0.970 +/- 0.023); type: organism-based; design: dose 3 mg/kg, route oral; conditions: in vivo, 672 h
[20] = system: Rattus norvegicus; assay: Toxicity in female Wistar rat assessed as adrenal to body weight ratio at 30 mg/kg, po measured after 28 days (reference value: 0.028 +/- 0.001); type: organism-based; design: dose 30 mg/kg, route oral; conditions: in vivo, 672 h
[21] = system: Rattus norvegicus; assay: Toxicity in male Wistar rat assessed as liver to body weight ratio at 3 mg/kg, po measured after 28 days (reference value: 3.257 +/- 0.067); type: organism-based; design: dose 3 mg/kg, route oral; conditions: in vivo, 672 h
[22] = system: Rattus norvegicus; assay: Toxicity in male Wistar rat assessed as glucose level at 30 mg/kg, po measured after 28 days (reference value: 70 +/- 3.49 mg/dl); type: organism-based; design: dose 30 mg/kg, route oral; conditions: in vivo, 672 h
[23] = system: Mus musculus; assay: Hypolipidemic activity in Swiss albino mouse assessed as reduction in triglyceride level at 1 mg/kg, po; type: functional; design: scale not given: the % may be the effect or the level left
[24] = system: Rattus norvegicus; assay: Toxicity in female Wistar rat assessed as Glucose level at 3 mg/kg, po measured after 28 days (reference value: 69.94 +/- 2.30 mg/dl); type: organism-based; design: dose 3 mg/kg, route oral; conditions: in vivo, 672 h
[25] = system: Rattus norvegicus; assay: Toxicity in female Wistar rat assessed as change in body weight at 3 mg/kg, po measured after 28 days relative to control; type: organism-based; design: dose 3 mg/kg, route oral; conditions: in vivo, 672 h
Outline: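 Wistar rats received 3 or 30 mg/kg orally for 28 days. Body weight was recorded weekly, and the % change in body weight over the study is tabulated.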

[26] = system: Mus musculus; assay: Hypolipidemic activity in Swiss albino mouse assessed as reduction in triglyceride level at 0.01 mg/kg, po; type: functional; design: scale not given: the % may be the effect or the level left
[27] = system: Mus musculus; assay: Hypolipidemic activity in db/db mouse assessed as reduction in triglyceride level at 1 mg/kg, po; type: functional; design: scale not given: the % may be the effect or the level left
[28] = system: Rattus norvegicus; assay: Toxicity in male Wistar rat assessed as spleen to body weight ratio at 30 mg/kg, po measured after 28 days (reference value: 0.215 +/- 0.007); type: organism-based; design: dose 30 mg/kg, route oral; conditions: in vivo, 672 h
[29] = system: Rattus norvegicus; assay: Toxicity in male Wistar rat assessed as ALP level at 30 mg/kg, po measured after 28 days (reference value: 243.88 +/- 20.34 U/L); conditions: in vivo, 672 h
[30] = AUC (0 to infinity) in fasting Wistar rat at 30 mg/kg, po; type: ADME, organism-based; design: time infinity, dose 30 mg/kg, route oral; conditions: plasma
Outline: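 Single oral dose of 30 mg/kg to fasted male Wistar rats. Pharmacokinetic parameters reported as mean ± SD, n = 3.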

[31] = Cmax in fasting Wistar rat at 30 mg/kg, po; type: ADME, organism-based; design: dose 30 mg/kg, route oral; conditions: in vivo
Outline: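 Fasted male Wistar rats received one oral dose of 30 mg/kg. Plasma Cmax, T1/2 and Tmax are reported as mean ± SD of n = 3.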

[32] = system: Rattus norvegicus; assay: Toxicity in female Wistar rat assessed as liver to body weight ratio at 30 mg/kg, po measured after 28 days (reference value: 3.091 +/- 0.087); type: organism-based; design: dose 30 mg/kg, route oral; conditions: in vivo, 672 h
[33] = system: Rattus norvegicus; assay: Toxicity in male Wistar rat assessed as hemoglobin level at 3 mg/kg, po measured after 28 days (reference value: 13.66 +/- 0.23 g/dl); type: organism-based; design: dose 3 mg/kg, route oral; conditions: in vivo, 672 h

## CCO[C@@H](Cc1ccc(OCCc2nc(-c3ccc(C)s3)oc2C)cc1)C(=O)O
[1]
  Ratio: 1.152
[2]
  Activity: 28.54 U/L
[3]
  Activity: 11.84 g/dL
[4]
  Ratio: 0.015
[5]
  Activity: 4.12 g/dL
[6]
  Activity: 0.36 mg/dL
[7]
  Ratio: 0.223
[8]
  Activity: 55.1%
[9]
  Ratio: 0.176
[10]
  Ratio: 0.72
[11]
  Activity: 248.13 U/L
[12]
  Ratio: 8.099
[13]
  Activity: 4.12 g/dL
[14]
  Activity: 33.03 U/L
[15]
  Ratio: 0.26
[16]
  EC50: 0.31 pM
[17]
  Activity: 33.99%
[18]
  Activity: 59.7%
[19]
  Ratio: 0.947
[20]
  Ratio: 0.022
[21]
  Ratio: 7.505
[22]
  Activity: 83.28 mg/dL
[23]
  Activity: 82%
[24]
  Activity: 91.88 mg/dL
[25]
  Activity: 21.77%
[26]
  Activity: 61.9%
[27]
  Activity: 64.2%
[28]
  Ratio: 0.252
[29]
  Activity: 679.13 U/L
[30]
  AUC(0-inf): 456 µg·h/mL
[31]
  Cmax: 91.7 µg/mL
[32]
  Ratio: 7.075
[33]
  Activity: 12.2 g/dL
